Consider one compound from ChEMBL document CHEMBL5661979, “Pharmacological inhibition of BMK1 suppresses tumor growth through promyelocytic leukemia protein” (Cancer Cell, 2010).

The target of test [1] is Dual specificity mitogen-activated protein kinase kinase 3 (Homo sapiens, UniProt P46734). Description: Inhibition of MAP2K3 in human HeLa cells lysate pre incubated for 15 mins followed by ATP acyl phosphate probe addition and measured after 10 mins by LC-MS/MS analysis. In kind it is subcellular.
Test [2] deals with Ribosomal protein S6 kinase alpha-5 (Homo sapiens, UniProt O75582). Description: Inhibition of MSK1 domain 1 in human HeLa cells lysate at 10 uM pre incubated for 15 mins followed by ADP acyl phosphate probe addition and measured after 10 mins by LC-MS/MS analysis relative to control. The class given is subcellular. The following applies: time 25.0 min.
For test [3], the target named is T1, Serine/threonine-protein kinase ULK3 (Homo sapiens) (UniProt Q6PHR2).
T1 sequence (whole entry): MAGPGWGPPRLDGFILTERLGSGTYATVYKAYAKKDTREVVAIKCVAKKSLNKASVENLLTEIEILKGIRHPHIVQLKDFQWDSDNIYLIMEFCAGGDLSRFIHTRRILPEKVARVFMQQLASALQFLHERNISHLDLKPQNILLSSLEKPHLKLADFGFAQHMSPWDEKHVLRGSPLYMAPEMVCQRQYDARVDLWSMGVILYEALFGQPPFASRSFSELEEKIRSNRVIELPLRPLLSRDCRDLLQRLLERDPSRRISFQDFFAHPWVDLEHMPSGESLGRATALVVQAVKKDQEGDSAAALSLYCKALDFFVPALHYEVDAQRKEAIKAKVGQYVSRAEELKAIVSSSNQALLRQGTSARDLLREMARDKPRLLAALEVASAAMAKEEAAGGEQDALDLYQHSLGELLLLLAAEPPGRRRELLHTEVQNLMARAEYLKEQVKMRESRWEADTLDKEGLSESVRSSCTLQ
Kind of test: Inhibition of ULK3 in human HeLa cells lysate at 2 uM pre incubated for 15 mins followed by ADP acyl phosphate probe addition and measured after 10 mins by LC-MS/MS analysis relative to control. In kind it is subcellular. The conditions noted are these: time 25.0 min.

In test [4] the target is Dual specificity mitogen-activated protein kinase kinase 1 (Homo sapiens, UniProt Q02750). Description: Inhibition of MAP2K1 in human HeLa cells lysate at 50 uM pre incubated for 15 mins followed by ATP acyl phosphate probe addition and measured after 10 mins by LC-MS/MS analysis relative to control. In kind it is subcellular. The following applies: time 25.0 min.
The target in test [5] is T2, Tyrosine-protein kinase CSK (Homo sapiens, UniProt P41240). Description: Inhibition of CSK in human HeLa cells lysate pre incubated for 15 mins followed by ATP acyl phosphate probe addition and measured after 10 mins by LC-MS/MS analysis. In kind it is subcellular.
Target sequence in this assay (P41240 whole entry, canonical isoform): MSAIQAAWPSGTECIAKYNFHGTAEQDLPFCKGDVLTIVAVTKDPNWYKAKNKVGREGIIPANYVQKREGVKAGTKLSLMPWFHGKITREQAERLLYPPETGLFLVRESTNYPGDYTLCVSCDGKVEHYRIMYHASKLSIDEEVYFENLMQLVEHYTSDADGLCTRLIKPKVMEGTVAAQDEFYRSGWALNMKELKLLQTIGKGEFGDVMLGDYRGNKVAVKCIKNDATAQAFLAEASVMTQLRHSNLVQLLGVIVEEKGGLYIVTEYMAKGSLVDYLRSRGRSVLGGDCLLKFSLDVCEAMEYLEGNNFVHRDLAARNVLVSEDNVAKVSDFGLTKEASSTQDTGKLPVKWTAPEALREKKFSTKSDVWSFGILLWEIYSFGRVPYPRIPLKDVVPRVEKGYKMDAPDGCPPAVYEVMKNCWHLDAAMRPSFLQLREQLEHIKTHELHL
The target in test [6] is T3, Phosphorylase b kinase gamma catalytic chain, liver/testis isoform (Homo sapiens) (UniProt P15735).
T3 sequence (whole entry): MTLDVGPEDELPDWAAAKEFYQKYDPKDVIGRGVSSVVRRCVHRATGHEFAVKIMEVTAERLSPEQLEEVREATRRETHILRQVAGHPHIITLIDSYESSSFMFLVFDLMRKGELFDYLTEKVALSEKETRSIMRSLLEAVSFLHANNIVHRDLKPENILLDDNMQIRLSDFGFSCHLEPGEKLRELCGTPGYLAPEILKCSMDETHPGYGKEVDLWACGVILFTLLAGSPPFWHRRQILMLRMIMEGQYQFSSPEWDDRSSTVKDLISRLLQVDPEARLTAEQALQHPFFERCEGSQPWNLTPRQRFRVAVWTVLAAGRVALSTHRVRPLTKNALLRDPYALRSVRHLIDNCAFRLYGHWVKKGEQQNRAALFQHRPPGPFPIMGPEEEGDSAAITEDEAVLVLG
Description: Inhibition of PHKg2 in human HeLa cells lysate at 10 uM pre incubated for 15 mins followed by ATP acyl phosphate probe addition and measured after 10 mins by LC-MS/MS analysis relative to control. The class given is subcellular. The following applies: time 25.0 min.

Test [7] has as its target Ephrin type-A receptor 2 (Homo sapiens, UniProt P29317). Description: Inhibition of EphA2 in human HeLa cells lysate at 50 uM pre incubated for 15 mins followed by ATP acyl phosphate probe addition and measured after 10 mins by LC-MS/MS analysis relative to control. The following applies: time 25.0 min. The class given is subcellular.
The target of test [8] is T4, Ribosomal protein S6 kinase alpha-3 (Homo sapiens, UniProt P51812). Description: Inhibition of RSK2 domain 1 in human HeLa cells lysate at 2 uM pre incubated for 15 mins followed by ADP acyl phosphate probe addition and measured after 10 mins by LC-MS/MS analysis relative to control. In kind it is subcellular. The conditions noted are these: time 25.0 min.
Test [9] has as its target Serine/threonine-protein kinase B-raf (Homo sapiens, UniProt P15056). Description: Inhibition of BRAF in human HeLa cells lysate at 2 uM pre incubated for 15 mins followed by ADP acyl phosphate probe addition and measured after 10 mins by LC-MS/MS analysis relative to control. The class given is subcellular. The following applies: time 25.0 min. Summed up: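 KiNativ-type profiling in HeLa lysate (5 mg/mL total protein). Lysate preincubated 15 min with inhibitor at 50, 10, 2, 0.8 or 0 μM, then ATP or ADP acylphosphate probe added (5 μM final) for 10 min. Reaction stopped with urea and analysed by targeted MS, using up to four fragment ions per kinase peptide-probe conjugate. % inhibition calculated against untreated lysate. Duplicate reactions.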

Test [10] is described as follows: Inhibition of MSK1/2 domain 1 in human HeLa cells lysate at 2 uM pre incubated for 15 mins followed by ATP acyl phosphate probe addition and measured after 10 mins by LC-MS/MS analysis relative to control. The conditions noted are these: 25 min, condition cancer.
For test [11], the target named is Serine/threonine-protein kinase TAO3 (Homo sapiens, UniProt Q9H2K8). Description: Inhibition of TAO3 in human HeLa cells lysate pre incubated for 15 mins followed by ATP acyl phosphate probe addition and measured after 10 mins by LC-MS/MS analysis. The class given is subcellular.
Test [12] has as its system Lewis lung carcinoma. Description: Antitumor activity against mouse LL2 cells allografted in C57Bl/6 mouse assessed as decrease in BrdU incorporation in cell nuclei in tumor at 50 mg/kg, ip by fluorescence microscopic analysis. In kind it is functional, organism-based. Summed up: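 HeLa or LL/2 tumor sections from treated and control xenograft mice were stained with anti-BrdU antibody and DAPI and imaged by fluorescence microscopy. n = 6 mice, 9 slices.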
For orientation: Dividing cells build labelled thymidine or BrdU into new DNA.

The target in test [13] is T2, Tyrosine-protein kinase CSK. Kind of test: Inhibition of CSK in human HeLa cells lysate at 50 uM pre incubated for 15 mins followed by ATP acyl phosphate probe addition and measured after 10 mins by LC-MS/MS analysis relative to control. The conditions noted are these: time 25.0 min. The class given is subcellular.
The target of test [14] is Serine/threonine-protein kinase 24 (Homo sapiens, UniProt Q9Y6E0). Description: Inhibition of MST3 in human HeLa cells lysate at 50 uM pre incubated for 15 mins followed by ADP acyl phosphate probe addition and measured after 10 mins by LC-MS/MS analysis relative to control. In kind it is subcellular. The conditions noted are these: time 25.0 min.
The target in test [15] is Mitogen-activated protein kinase kinase kinase 5 (Homo sapiens, UniProt Q99683). Kind of test: Inhibition of MAP3K5 in human HeLa cells lysate pre incubated for 15 mins followed by ATP acyl phosphate probe addition and measured after 10 mins by LC-MS/MS analysis. The class given is subcellular.
Test [16] deals with T4, Ribosomal protein S6 kinase alpha-3. Description: Inhibition of RSK2 domain 2 in human HeLa cells lysate pre incubated for 15 mins followed by ATP acyl phosphate probe addition and measured after 10 mins by LC-MS/MS analysis. In kind it is subcellular.
Test [17] has as its target Dual specificity mitogen-activated protein kinase kinase; MEK1/2 (Homo sapiens, UniProt P36507+Q02750). Kind of test: Inhibition of MAP2K1/MAP2K2 in human HeLa cells lysate pre incubated for 15 mins followed by ATP acyl phosphate probe addition and measured after 10 mins by LC-MS/MS analysis. The class given is subcellular.

Each structure is given as a SMILES string. Active and inactive are the calls of the source. No cut-off for these calls is given here.

T4 sequence (P51812 whole entry, the tested form may be a part): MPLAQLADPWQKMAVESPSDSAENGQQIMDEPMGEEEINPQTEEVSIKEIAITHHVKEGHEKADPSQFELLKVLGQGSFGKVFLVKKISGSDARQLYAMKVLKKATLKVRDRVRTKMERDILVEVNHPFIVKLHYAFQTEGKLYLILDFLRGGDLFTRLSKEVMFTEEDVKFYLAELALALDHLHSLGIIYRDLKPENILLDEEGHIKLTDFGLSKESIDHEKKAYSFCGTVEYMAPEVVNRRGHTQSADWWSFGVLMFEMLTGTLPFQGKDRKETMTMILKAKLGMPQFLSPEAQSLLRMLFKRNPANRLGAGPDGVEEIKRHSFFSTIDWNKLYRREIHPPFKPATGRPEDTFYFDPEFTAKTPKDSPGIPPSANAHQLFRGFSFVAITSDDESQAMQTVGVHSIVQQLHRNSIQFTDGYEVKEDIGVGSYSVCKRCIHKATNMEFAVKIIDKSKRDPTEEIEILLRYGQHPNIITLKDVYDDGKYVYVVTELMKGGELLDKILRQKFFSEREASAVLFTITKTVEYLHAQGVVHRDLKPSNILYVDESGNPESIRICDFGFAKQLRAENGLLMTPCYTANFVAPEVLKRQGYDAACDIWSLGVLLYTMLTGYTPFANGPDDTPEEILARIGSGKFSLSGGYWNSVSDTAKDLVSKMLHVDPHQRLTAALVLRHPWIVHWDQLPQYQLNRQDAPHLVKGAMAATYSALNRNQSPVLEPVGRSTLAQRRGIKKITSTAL
Dual specificity mitogen-activated protein kinase kinase 1, sequence (Q02750 whole entry): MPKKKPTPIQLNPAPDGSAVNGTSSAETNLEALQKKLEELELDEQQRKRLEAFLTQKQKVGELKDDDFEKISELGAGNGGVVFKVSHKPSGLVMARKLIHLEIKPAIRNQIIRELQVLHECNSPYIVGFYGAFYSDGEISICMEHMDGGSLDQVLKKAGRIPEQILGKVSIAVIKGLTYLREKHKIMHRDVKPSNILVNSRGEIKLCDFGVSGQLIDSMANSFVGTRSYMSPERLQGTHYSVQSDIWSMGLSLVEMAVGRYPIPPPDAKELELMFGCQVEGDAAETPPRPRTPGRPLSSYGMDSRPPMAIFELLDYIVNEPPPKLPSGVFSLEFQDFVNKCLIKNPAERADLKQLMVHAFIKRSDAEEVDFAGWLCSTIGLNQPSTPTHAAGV
Ephrin type-A receptor 2, sequence (P29317 whole entry, the tested form may be a part): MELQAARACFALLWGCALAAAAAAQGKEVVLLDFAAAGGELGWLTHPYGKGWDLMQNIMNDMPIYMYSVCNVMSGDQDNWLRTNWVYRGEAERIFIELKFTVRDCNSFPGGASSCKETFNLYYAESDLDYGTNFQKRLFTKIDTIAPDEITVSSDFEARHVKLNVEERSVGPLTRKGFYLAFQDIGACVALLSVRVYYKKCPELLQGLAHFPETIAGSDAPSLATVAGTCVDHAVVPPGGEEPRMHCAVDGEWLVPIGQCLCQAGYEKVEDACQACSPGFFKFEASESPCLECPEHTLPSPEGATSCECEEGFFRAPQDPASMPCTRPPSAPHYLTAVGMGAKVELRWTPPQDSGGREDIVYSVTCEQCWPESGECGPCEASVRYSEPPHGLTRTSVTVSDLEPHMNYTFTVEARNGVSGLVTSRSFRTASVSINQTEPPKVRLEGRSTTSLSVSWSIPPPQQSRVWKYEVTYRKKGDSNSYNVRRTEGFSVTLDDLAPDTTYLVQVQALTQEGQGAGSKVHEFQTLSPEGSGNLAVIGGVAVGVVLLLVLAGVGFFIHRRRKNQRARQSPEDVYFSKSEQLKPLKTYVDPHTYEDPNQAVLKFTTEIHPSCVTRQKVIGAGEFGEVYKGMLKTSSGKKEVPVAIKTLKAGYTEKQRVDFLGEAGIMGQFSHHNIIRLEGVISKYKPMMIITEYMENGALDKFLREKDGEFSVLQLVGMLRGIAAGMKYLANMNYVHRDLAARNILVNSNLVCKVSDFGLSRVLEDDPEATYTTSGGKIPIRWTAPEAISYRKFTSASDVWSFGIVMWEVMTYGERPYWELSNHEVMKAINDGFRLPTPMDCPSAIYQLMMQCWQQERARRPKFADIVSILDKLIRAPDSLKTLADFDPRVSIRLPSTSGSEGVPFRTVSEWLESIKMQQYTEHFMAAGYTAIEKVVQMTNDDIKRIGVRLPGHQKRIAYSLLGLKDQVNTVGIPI
Mitogen-activated protein kinase kinase kinase 5, sequence (Q99683 whole entry, the tested form may be a part): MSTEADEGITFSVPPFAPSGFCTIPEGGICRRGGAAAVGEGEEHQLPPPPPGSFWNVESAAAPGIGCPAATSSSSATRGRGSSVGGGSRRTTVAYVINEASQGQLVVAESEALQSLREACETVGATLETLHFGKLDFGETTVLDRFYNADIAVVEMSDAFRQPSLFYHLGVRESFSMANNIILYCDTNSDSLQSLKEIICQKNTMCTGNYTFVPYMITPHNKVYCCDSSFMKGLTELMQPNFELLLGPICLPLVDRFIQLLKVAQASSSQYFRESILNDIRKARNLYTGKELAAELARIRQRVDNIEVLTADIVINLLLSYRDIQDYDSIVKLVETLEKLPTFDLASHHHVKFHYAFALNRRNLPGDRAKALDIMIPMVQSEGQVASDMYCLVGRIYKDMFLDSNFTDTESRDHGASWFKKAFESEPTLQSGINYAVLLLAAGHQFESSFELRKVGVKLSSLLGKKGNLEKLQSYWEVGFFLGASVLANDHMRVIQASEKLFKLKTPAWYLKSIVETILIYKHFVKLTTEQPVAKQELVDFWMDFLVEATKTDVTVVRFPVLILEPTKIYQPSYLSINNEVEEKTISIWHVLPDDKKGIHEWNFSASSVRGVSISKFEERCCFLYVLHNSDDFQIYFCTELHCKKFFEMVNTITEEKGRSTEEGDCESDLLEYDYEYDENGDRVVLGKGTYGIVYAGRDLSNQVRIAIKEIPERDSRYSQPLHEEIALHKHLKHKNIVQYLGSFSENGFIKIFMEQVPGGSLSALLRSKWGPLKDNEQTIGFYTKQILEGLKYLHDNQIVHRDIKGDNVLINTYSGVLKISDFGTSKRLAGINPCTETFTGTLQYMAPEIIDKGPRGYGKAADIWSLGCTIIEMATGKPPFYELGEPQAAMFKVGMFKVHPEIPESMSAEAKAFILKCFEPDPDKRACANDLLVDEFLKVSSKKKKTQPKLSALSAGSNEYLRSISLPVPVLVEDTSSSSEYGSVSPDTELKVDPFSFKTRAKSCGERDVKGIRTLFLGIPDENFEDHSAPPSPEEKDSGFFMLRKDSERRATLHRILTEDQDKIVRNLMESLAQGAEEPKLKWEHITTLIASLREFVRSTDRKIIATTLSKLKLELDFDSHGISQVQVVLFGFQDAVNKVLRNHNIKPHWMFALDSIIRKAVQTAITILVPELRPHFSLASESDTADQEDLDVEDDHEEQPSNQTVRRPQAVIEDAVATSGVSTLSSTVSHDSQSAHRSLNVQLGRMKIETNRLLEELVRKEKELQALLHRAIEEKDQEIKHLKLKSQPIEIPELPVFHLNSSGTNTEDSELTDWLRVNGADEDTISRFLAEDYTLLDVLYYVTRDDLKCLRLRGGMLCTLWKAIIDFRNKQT
Serine/threonine-protein kinase B-raf, sequence (P15056 whole entry, the tested form may be a part): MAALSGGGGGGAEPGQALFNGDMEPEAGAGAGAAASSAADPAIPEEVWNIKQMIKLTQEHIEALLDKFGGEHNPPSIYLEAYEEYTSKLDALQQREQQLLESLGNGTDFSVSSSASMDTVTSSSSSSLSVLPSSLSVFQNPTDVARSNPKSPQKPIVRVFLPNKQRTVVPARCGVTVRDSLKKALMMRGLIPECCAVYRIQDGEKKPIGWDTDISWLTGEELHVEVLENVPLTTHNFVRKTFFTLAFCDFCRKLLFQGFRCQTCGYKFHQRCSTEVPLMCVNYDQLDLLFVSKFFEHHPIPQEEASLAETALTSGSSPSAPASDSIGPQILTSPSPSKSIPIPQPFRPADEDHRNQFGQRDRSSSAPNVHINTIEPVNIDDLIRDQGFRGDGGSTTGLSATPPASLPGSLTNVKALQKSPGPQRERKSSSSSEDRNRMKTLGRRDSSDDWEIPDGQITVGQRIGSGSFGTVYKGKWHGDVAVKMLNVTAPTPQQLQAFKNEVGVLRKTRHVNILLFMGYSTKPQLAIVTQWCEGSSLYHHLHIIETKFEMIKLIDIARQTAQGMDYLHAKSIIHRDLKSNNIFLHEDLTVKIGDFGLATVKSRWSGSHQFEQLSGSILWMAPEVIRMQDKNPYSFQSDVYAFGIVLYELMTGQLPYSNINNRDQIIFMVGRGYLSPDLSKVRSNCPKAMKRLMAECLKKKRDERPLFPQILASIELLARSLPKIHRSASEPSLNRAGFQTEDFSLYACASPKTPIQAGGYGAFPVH
Dual specificity mitogen-activated protein kinase kinase 3, sequence (P46734 whole entry, the tested form may be a part): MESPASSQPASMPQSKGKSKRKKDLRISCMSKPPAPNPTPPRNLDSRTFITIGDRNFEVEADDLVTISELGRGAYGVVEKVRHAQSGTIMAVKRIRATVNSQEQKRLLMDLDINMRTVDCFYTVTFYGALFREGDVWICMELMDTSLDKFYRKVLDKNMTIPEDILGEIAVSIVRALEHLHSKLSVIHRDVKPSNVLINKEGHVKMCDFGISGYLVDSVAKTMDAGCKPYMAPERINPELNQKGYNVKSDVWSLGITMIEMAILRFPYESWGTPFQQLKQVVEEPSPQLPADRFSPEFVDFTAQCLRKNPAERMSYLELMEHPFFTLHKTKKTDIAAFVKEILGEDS

Usually IC50 stands for the concentration that gives 50% inhibition. Higher therefore signals weaker potency. A word on the inhibition: it is the change of the read-out against control, counted positive when it falls. For the compound `CCOc1cc(N2CCC(O)CC2)ccc1Nc1ncc2c(n1)N(C)c1ccccc1C(=O)N2C`, the half-inhibitory concentration (IC50) in test [1] is greater than 50 µM; in [5], greater than 50 µM; in [11] it was greater than 50 µM; in test [15], greater than 50 µM; in test [16], 49 µM; in [17], greater than 50 µM. The inhibition in test [2] was -7.3%; in [3] it was 18.8%; in [4], -7.3%; in test [6] it was -4.9%; in [7], -7.8%; in test [8], 4.9%. In addition, the figures for the inhibition in [9], in test [13] and in test [14] were 10.5%, 0.9% and -8.5%, respectively. The inhibition at 2 µM in test [10] was -4.6%. In addition, the outcome in test [12] was Active.
